Measured values as given in ChEMBL document CHEMBL3352788, “Characterization of selective exosite-binding inhibitors of matrix metalloproteinase 13 that prevent articular cartilage degradation in vitro” (J Med Chem, 2014).
One block for each compound: values may come before it.

Experiments:
[1] = molecular target: T1, CYP3A4 (Homo sapiens, UniProt P08684); assay: Inhibition of CYP3A4 (unknown origin) using midazolam substrate at 20 uM; assay type: ADME; details: probe midazolam
In short: (§1)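 Human liver microsomes with probe substrate and an NADPH-regenerating system in 0.1 M potassium phosphate pH 7.4 at 37 °C, run in duplicate. Inhibitor at 0–20 μM (0–2.5 μM for one compound), eight concentrations. Reactions were stopped with acetonitrile/formic acid containing isotope-labelled internal standard, and metabolite area ratios were compared with and without inhibitor. IC50 was taken by linear interpolation between bracketing concentrations.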

[2] = molecular target: Cytochrome P450 2C19 (Homo sapiens, UniProt P33261); assay: (§2) Inhibition of CYP2C19 (unknown origin) using (S)-mephentoin substrate at 20 uM; assay type: ADME; details: 20 µM; in short: as §1
Sequence of Cytochrome P450 2C19 (P33261 whole entry): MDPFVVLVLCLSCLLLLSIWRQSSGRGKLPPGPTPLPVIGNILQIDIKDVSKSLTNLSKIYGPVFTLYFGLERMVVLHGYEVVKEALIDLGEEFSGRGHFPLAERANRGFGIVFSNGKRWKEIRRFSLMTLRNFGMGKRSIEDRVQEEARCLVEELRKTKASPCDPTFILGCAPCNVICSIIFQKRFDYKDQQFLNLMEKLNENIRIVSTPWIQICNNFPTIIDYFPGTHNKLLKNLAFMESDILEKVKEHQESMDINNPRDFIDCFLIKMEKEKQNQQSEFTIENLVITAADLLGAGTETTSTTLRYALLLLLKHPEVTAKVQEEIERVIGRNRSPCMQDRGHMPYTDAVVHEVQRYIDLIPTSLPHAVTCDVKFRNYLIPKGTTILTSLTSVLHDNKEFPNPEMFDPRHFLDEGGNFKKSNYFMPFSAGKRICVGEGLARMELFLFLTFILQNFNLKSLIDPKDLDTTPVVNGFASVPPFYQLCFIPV

[3] = molecular target: T2, Cytochrome P450 2B6 (Homo sapiens, UniProt P20813); assay: (§3) Inhibition of CYP2B6 (unknown origin) using bupropion substrate at 20 uM; assay type: ADME; details: 20 µM; in short: as §1
T2 sequence (P20813 whole entry): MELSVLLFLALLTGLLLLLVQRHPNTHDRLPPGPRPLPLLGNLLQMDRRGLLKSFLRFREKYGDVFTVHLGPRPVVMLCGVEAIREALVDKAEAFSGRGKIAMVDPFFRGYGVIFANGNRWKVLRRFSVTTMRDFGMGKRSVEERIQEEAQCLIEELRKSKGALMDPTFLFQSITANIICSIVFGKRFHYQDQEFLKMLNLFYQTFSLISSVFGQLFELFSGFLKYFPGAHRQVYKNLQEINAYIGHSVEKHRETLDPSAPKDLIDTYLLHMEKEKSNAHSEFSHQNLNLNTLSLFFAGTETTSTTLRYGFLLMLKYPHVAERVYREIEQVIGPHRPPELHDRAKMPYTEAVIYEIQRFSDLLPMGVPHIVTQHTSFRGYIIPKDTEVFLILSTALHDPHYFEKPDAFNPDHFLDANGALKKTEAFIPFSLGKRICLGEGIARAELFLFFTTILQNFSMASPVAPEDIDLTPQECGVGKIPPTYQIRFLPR

[4] = molecular target: Furin (Homo sapiens) (UniProt P09958); assay: Inhibition of recombinant human furin using RRVKRSLD substrate at up to 5 uM after 3 hrs
Sequence of Furin (Homo sapiens) (P09958 whole entry): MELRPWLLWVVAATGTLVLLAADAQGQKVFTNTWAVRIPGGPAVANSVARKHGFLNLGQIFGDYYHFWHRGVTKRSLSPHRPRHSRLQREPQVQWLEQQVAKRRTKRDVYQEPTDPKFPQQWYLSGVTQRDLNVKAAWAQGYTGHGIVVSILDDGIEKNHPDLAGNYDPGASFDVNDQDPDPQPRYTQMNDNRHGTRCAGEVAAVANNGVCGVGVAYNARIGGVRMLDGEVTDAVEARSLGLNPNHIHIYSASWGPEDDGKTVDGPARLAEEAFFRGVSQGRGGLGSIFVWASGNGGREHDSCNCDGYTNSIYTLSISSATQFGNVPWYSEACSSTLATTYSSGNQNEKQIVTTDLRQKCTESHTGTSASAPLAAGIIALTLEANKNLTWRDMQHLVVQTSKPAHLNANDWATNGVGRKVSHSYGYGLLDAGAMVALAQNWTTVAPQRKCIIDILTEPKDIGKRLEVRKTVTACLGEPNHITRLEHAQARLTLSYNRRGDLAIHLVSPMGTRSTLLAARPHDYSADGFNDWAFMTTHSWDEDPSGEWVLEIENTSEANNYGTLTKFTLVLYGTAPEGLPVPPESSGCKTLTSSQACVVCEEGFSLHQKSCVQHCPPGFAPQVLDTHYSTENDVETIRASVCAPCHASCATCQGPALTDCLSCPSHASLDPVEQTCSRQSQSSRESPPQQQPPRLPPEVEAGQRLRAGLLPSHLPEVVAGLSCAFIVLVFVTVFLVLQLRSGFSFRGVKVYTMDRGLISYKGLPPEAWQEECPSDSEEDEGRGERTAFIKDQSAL
In short: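 In this microfluidic protease panel, enzyme and compound were preincubated 30 min at 25 °C. The peptide substrate was added and the reaction was incubated 3 h at 25 °C, then quenched (SDS, EDTA, iodoacetate). Activity was read as % substrate converted to product. Dose–response was singlicate, 12-point 3-fold dilutions spanning 5 μM to 0.028 nM. IC50 was the concentration leaving 50% activity relative to no-compound control.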

[5] = molecular target: Cytochrome P450 2C9 (Homo sapiens, UniProt P11712); assay: (§4) Inhibition of CYP2C9 (unknown origin) using diclofenac substrate at 20 uM; assay type: ADME; details: 20 µM; in short: as §1
Sequence of Cytochrome P450 2C9 (P11712 whole entry): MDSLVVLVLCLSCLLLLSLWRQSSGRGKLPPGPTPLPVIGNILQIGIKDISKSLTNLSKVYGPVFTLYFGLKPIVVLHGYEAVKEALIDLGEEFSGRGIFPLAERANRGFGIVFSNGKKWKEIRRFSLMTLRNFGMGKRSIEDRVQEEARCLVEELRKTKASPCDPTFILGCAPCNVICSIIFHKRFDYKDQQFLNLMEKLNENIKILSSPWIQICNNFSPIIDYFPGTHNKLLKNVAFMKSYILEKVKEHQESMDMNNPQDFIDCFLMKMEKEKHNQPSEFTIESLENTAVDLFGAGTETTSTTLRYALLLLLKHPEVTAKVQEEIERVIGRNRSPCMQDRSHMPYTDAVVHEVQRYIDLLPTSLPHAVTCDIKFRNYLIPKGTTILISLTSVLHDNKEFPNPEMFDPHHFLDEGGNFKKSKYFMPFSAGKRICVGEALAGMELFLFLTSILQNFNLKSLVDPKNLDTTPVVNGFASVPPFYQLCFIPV

[6] = molecular target: T3, Cytochrome P450 2C8 (Homo sapiens, UniProt P10632); assay: (§5) Inhibition of CYP2C8 (unknown origin) using amodiaquine substrate at 20 uM; assay type: ADME; details: 20 µM; in short: as §1
T3 sequence (P10632 whole entry): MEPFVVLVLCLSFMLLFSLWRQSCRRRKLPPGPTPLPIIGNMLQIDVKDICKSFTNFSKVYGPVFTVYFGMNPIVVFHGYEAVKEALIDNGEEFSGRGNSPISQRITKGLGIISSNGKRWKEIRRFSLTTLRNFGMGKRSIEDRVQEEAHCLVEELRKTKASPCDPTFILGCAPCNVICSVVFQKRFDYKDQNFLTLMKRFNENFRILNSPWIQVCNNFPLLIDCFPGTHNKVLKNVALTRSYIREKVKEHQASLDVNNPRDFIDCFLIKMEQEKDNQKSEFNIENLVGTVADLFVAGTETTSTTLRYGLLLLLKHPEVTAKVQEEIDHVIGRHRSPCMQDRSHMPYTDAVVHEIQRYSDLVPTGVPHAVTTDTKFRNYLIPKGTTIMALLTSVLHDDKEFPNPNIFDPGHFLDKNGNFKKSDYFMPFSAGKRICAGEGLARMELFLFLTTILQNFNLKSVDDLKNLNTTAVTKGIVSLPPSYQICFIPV

[7] = molecular target: Cytochrome P450 2D6 (Homo sapiens, UniProt P10635); assay: (§6) Inhibition of CYP2D6 (unknown origin) using dextromethophan substrate at 20 uM; assay type: ADME; details: 20 µM; in short: as §1
Sequence of Cytochrome P450 2D6 (P10635 whole entry): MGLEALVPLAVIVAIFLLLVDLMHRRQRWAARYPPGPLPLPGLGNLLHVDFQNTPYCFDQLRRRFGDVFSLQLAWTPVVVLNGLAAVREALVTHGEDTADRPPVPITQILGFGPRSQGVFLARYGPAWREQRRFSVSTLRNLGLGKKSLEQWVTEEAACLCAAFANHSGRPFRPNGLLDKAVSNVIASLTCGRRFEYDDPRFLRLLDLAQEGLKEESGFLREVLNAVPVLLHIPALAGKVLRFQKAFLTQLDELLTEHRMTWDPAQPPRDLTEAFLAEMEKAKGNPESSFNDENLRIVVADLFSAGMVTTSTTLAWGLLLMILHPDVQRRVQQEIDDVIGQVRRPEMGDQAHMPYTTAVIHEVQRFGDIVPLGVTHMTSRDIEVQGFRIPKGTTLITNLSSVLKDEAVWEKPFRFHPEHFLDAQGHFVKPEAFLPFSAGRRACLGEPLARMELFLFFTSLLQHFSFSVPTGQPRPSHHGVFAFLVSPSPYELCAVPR

[8] = molecular target: T4, CYP2C19 (Homo sapiens, UniProt P33261); assay: as §2; assay type: ADME; details: probe (S)-mephentoin; in short: as §1
T4 sequence (P33261 whole entry): as the sequence (P33261 whole entry) above

[9] = molecular target: T5, CYP2B6 (Homo sapiens, UniProt P20813); assay: as §3; assay type: ADME; details: probe bupropion; in short: as §1
[10] = molecular target: T6, CYP2C9 (Homo sapiens, UniProt P11712); assay: as §4; assay type: ADME; details: probe diclofenac; in short: as §1
T6 sequence (P11712 whole entry): as the sequence (P11712 whole entry) above

[11] = molecular target: T7, CYP2C8 (Homo sapiens, UniProt P10632); assay: as §5; assay type: ADME; details: probe amodiaquine; in short: as §1
[12] = molecular target: T8, CYP2D6 (Homo sapiens, UniProt P10635); assay: as §6; assay type: ADME; details: probe dextromethophan; in short: as §1
T8 sequence (P10635 whole entry): as the sequence (P10635 whole entry) above

[13] = tested on: Liver microsome; assay: Half life in human liver microsomes by LC-MS/MS analysis; assay type: ADME
In short: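 Compound at 1 μM with 1 mg/mL liver microsomes in 100 mM potassium phosphate pH 7.4 at 37 °C with shaking. Reaction started with 1 mM NADPH (final). Aliquots were taken at 0, 5, 10, 20, 40 and 60 min and quenched in acetonitrile. Parallel incubations without NADPH were run.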

[14] = molecular target: T1, CYP3A4; assay: Inhibition of CYP3A4 (unknown origin) using midazolam substrate at 2.5 uM; assay type: ADME; details: probe midazolam; in short: as §1
[15] = molecular target: CYP1A2 (Homo sapiens, UniProt P05177); assay: Inhibition of CYP1A2 (unknown origin) using tacrin substrate at 2.5 uM; assay type: ADME; details: probe tacrin; in short: as §1
Sequence of CYP1A2 (P05177 whole entry): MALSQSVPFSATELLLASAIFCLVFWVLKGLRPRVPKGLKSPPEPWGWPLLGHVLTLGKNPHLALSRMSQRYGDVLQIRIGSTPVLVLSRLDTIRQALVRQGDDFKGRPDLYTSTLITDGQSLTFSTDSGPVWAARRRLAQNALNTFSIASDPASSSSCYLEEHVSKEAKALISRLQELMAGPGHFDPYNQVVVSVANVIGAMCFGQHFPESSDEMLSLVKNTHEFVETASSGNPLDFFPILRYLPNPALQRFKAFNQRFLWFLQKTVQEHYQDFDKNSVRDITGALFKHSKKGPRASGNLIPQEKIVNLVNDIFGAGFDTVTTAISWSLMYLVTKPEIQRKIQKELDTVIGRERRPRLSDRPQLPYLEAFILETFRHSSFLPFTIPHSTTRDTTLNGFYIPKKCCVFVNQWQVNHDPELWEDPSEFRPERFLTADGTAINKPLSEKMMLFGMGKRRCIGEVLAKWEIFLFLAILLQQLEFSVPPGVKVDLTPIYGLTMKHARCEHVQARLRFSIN

[16] = molecular target: T5, CYP2B6; assay: Inhibition of CYP2B6 (unknown origin) using bupropion substrate at 2.5 uM; assay type: ADME; details: probe bupropion; in short: as §1
[17] = molecular target: T8, CYP2D6; assay: Inhibition of CYP2D6 (unknown origin) using dextromethophan substrate at 2.5 uM; assay type: ADME; details: probe dextromethophan; in short: as §1
[18] = molecular target: T7, CYP2C8; assay: Inhibition of CYP2C8 (unknown origin) using amodiaquine substrate at 2.5 uM; assay type: ADME; details: probe amodiaquine; in short: as §1
[19] = molecular target: T6, CYP2C9; assay: Inhibition of CYP2C9 (unknown origin) using diclofenac substrate at 2.5 uM; assay type: ADME; details: probe diclofenac; in short: as §1
[20] = molecular target: T1, CYP3A4; assay: Inhibition of CYP3A4 (unknown origin) using testosterone substrate at 2.5 uM; assay type: ADME; details: probe testosterone; in short: as §1
[21] = molecular target: T4, CYP2C19; assay: Inhibition of CYP2C19 (unknown origin) using (S)-mephentoin substrate at 2.5 uM; assay type: ADME; details: probe (S)-mephentoin; in short: as §1

T1 sequence (P08684 whole entry): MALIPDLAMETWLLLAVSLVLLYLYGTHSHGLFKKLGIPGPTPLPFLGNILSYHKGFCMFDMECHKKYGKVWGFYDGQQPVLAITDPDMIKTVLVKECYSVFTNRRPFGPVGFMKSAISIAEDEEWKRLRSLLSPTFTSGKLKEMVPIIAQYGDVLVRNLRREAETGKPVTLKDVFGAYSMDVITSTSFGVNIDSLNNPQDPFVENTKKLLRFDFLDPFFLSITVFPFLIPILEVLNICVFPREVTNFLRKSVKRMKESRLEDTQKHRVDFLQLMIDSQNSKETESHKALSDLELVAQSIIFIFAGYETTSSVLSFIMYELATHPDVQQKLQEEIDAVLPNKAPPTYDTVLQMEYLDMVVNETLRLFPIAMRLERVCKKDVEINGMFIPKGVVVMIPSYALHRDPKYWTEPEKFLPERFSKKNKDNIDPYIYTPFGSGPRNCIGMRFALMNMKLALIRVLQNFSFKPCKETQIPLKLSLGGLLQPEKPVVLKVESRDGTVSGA

inhibition at 20 µM [1]: < 50% | inhibition (INH) [2]: > 10% | inhibition (INH) [3]: > 10% | inhibition [4]: < 10% | inhibition (INH) [5]: > 10% | inhibition (INH) [6]: > 10% | inhibition (INH) [7]: > 10%
SMILES: Cc1cc(CNC(=O)c2cc(C(=O)NCc3ccc(F)c(C)c3)ncn2)ccc1F

SMILES: COC(=O)c1ccc(CSc2nc3c(c(=O)[nH]2)CCC3)cc1
inhibition at 20 µM [1]: < 50% | inhibition at 20 µM [8]: < 50% | inhibition at 20 µM [9]: < 50% | inhibition at 20 µM [10]: 17% | inhibition at 20 µM [11]: < 50% | inhibition at 20 µM [12]: < 50%

SMILES: Oc1nc(SCc2ccc(Cl)cc2)nc2c1CCC2
t1/2 [13]: 10.4 min

inhibition at 2.5 µM [14]: < 50% | inhibition at 2.5 µM [15]: 17% | inhibition at 2.5 µM [16]: < 50% | inhibition at 2.5 µM [17]: < 50% | inhibition at 2.5 µM [18]: < 50% | inhibition at 2.5 µM [19]: < 50% | inhibition at 2.5 µM [20]: < 50% | inhibition [4]: < 10% | inhibition at 2.5 µM [21]: < 50%
SMILES: Cn1c(=O)n(Cc2ccc(C(=O)O)cc2)c(=O)c2cc(C#CCc3ccccc3)ccc21
